Compound activity from PubChem.
ROMK primary = ROMK potassium channel modulators, primary screen, cell-based, thallium flux, MLSMR library | ATP-sensitive inward rectifier potassium channel 1 (Homo sapiens), P48048 | Tet-inducible ROMK, thallium flux fluorescence; actives lie on both sides | B-score at 10 µM | 130,000 compounds, 2% hits | AID 1918, 2009;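 active = signal ratio slope over the read window, or its plate-corrected B-score, at least 3 SD from the plate mean, either direction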;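 also: B-score of the F/F0 ratio slope over 7 to 12 s after thallium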
Target sequence (P48048 whole entry, looked up): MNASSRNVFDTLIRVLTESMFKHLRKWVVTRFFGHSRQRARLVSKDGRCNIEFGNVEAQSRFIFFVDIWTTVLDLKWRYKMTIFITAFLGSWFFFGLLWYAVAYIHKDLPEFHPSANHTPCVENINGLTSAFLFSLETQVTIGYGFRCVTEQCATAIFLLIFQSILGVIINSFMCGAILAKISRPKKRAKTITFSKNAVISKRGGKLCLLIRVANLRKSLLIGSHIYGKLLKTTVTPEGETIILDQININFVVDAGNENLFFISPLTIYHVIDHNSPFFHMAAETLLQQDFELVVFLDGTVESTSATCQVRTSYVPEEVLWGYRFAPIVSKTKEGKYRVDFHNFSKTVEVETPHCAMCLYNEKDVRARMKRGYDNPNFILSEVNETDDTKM
WT yeast gro inh = growth inhibition of WT strain, primary screen, mitochondrial fusion inhibitor project, WT and mutant strains, chemical genetic; mitochondrial fusion phenotypic screen; inhibition, % at 10 µM; 190,000 compounds, 2.1% hits; in the data active = inhibition above about 58%; tested in S. cerevisiae
Diaphorase act = compounds boosting diaphorase resazurin reduction – biochemical, uHTS, resorufin fluorescence, counter-screen for diaphorase-coupled primary assays, primary screen; Diaphorase/resazurin coupled assay, 16 min; active compounds read high; 1 = vehicle wells, 0 = NADH-free wells; 190,000 compounds, 0.005% hits; AID 1229, 2008; activation factor at 20 µM;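 active = diaphorase activity raised at least twofold by the compound at 20 µM; inactive = activation factor below 2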
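Material: bacterial diaphorase enzyme (C. kluyveri); amount: enzyme 0.07 U/mL final; reagent: NADH substrate 0.114 mM plus resazurin dye 0.1 mM, final; doses: single compound dose of 20 µM, 1% DMSO final; timing: 16 min enzyme reaction, ambient temperature; measured by: fluorescence of resorufin, 544 nm excitation, 590 nm emission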
KCC2 mod = KCC2 cotransporter modulators, thallium flux, primary screen, cell-based, HEK293 KCC2, FluoZin-2 fluorescence, MLSMR; Solute carrier family 12 member 5 (Homo sapiens), Q9H2X9; KCC2 cells, thallium flux FluoZin-2 fluorescence; B-score of Tl+ flux slope (higher = more flux/activation; lower = inhibition) at 10 µM; 190,000 compounds, 2.2% hits;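 active = thallium flux slope and its plate-corrected score both differing from the plate sample mean at a set confidence after two filtering rounds, in either direction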;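 also: slope of fluorescence scaled to starting intensity during 10 to 20 s after thallium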
Diaphorase inh = diaphorase inhibitors and chemical oxidizers, primary screen, counter-screen for diaphorase-coupled primary assays, biochemical, uHTS, resorufin fluorescence; inhibition, % at 20 µM; 190,000 compounds, 0.69% hits; diaphorase resazurin-to-resorufin fluorescence, NADH, 16 min; bacterial (C. kluyveri) enzyme, not human;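 active = primary screen inhibition at 20 µM above a set limit, cut at about 50% in these data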
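System: Bacterial diaphorase enzyme (C. kluyveri) | Incubation: 16-min room-temperature incubation before reading | Benchmarks: No-NADH positive control and DMSO neutral control | Measured by: Resorufin fluorescence 544/590 nm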
L major viab = Leishmania major promastigote growth inhibition, primary screen; inhibition, % at 10 µM; 200,000 compounds, 9% hits; Leishmania major promastigotes, resazurin fluorescence viability; AID 1063, 2008; in the data active = inhibition above about 50%;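 also: promastigotes grown with compound for 44 hours at 28 °C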
A number is an active result; . = inactive; / = no result given. An excerpt weighted towards active compounds, which were near 12% of everything screened.

SMILES | ROMK primary | WT yeast gro inh | Diaphorase act | KCC2 mod | Diaphorase inh | L major viab
COc1cc(CN(C)CCc2ccccc2)ccc1OCc1ccccc1 | . | . | . | / | . | 96
N#CC1=C2SCC(O)(c3ccccc3)N2C(=O)CC1c1cccs1 (configuration not stated) | / | . | . | . | . | 90
CC1CC(C)CN(Cc2nc(N)nc(Nc3ccc4ccccc4c3)n2)C1 (configuration not stated) | / | . | . | . | . | 95
COc1ccc(/C=N/NC(=O)CN(Cc2ccccc2)S(=O)(=O)c2ccc3c(c2)OCCO3)cc1 | / | . | . | . | . | 90.4
Cc1cc2cc(CCNC(=O)C3c4ccccc4Oc4ccccc43)c(=O)[nH]c2cc1C | . | . | . | . | . | .
c1ccc(Cn2nnnc2C(c2cccs2)N2CCOCC2)cc1 (configuration not stated) | / | . | . | . | . | .
CCC(=Nc1ccccc1OC)C1=C(O)CC(c2ccccc2)CC1=O (configuration not stated) | . | . | . | . | . | 53
O=[N+]([O-])c1cc(C(F)(F)F)ccc1NCCCCNS(=O)(=O)c1ccc(Cl)cc1 | . | . | . | . | . | .
COc1ccc(C2c3ccc(O)cc3Oc3ncn4nc(-c5cccnc5)nc4c32)cc1OC (configuration not stated) | / | / | / | . | / | /
COc1ccc(C(=O)NCc2nnc(SCC(=O)Nc3ccc4c(c3)OCO4)o2)cc1 | . | . | . | . | . | .
O=C(CS)Nc1ccc2ccccc2c1 | / | / | / | . | / | /
COc1ccc(NC(=O)c2nn(C34CC5CC(CC(C5)C3)C4)cc2[N+](=O)[O-])cc1 | . | . | . | . | . | 96.2
COc1cccc(-c2cc(C(=O)Nc3c(C)nn(Cc4ccccc4C)c3C)no2)c1 | . | . | . | / | . | 52.5
O=C(Nc1ccccc1N1CCCCC1)c1cccc([N+](=O)[O-])c1 | . | 78 | . | . | . | .
CC(=O)Nc1ccc(C(=O)OCC(=O)NCc2ccc(Cl)cc2)cc1 | / | . | . | . | . | .
CC(=O)Nc1ccccc1NS(=O)(=O)c1cccc([N+](=O)[O-])c1 | . | . | . | . | . | .
O=c1oc2ccccc2c(Nc2ccccc2O)c1[N+](=O)[O-] | . | . | . | . | 58 | .
Cc1ccc(NC(=O)Cn2cnc3sc(C(=O)NCCN(C)C)c(C)c3c2=O)cc1Cl | / | . | . | . | . | 76.1
CC1(C(=O)O)CCC(C(=O)N2CCCCC2)C1(C)C (configuration not stated) | . | . | . | . | . | .
COc1ccc(-c2oc3ccccc3c(=O)c2OC(=O)c2ccc(C)cc2)cc1 | / | . | . | . | . | .
Cn1c2ccccc2c(=O)c2c(=O)n(-c3ccccc3)c(C3CCCCC3)nc21 | . | . | . | . | . | 65
CCOc1ccc(-c2ccc(SC)nn2)cc1 | . | 68 | . | . | . | .
CC(/C=N/Nc1nnc2c(n1)[nH]c1ccccc12)=C\c1ccco1 | . | . | . | . | . | .
Oc1ccc(Br)cc1C=Nc1ccc2c3c(cccc13)CC2 | . | . | . | . | 67 | 71
C=C(C)C1CC=C(C)/C(=N/NC(=O)c2ccccc2[N+](=O)[O-])C1 (configuration not stated) | . | . | . | . | . | 62.5
SMILES | ROMK primary | WT yeast gro inh | Diaphorase act | KCC2 mod | Diaphorase inh | L major viab
COc1ccc(N(C(=O)/C=C/c2ccc(OC)c(OC)c2)C2=CC3CCC(C2)N3C)cc1 (configuration not stated) | . | . | . | . | . | 100
CCCc1nn(C)c(C(=O)Nc2ccc(C(C)(C)C)cc2)c1Cl | / | 63 | . | . | . | .
CC1CN(S(=O)(=O)c2ccc(C(=O)Nc3nnc(-c4ccco4)o3)cc2)CC(C)O1 (configuration not stated) | . | . | . | . | . | .
Cc1occc1C(=O)N1CCN(Cc2ccccc2)CC1 | . | . | . | . | . | .
COc1ccc(/C=C(\NC(=O)c2ccccc2)C(=O)OC[C@@H]2CCC[N+]3(C)CCCCC23)cc1OC (some centres not stated) | . | . | . | . | . | .
Oc1cccc(/C=N/NC(=S)Nc2cccnc2)c1O | . | . | . | . | 60 | 99
CC(=O)N1CCCc2cc(S(=O)(=O)N(C)CCC#N)ccc21 | / | / | . | . | . | .
O=[N+]([O-])c1cccc(/C=N\N=C2c3ccccc3-c3ccccc32)c1O | . | . | . | . | . | 74.3
Cn1cc(CN2CCCC(C(=O)c3ccc(-c4ccccc4)c(F)c3)C2)cn1 (configuration not stated) | . | . | . | / | . | 87
CCOCCCNCc1cc(Cl)cc(Cl)c1OCC | . | . | . | . | . | .
Cc1cc(C)c[n+](-c2[nH]c(=O)sc2/C=N/NC([S-])=Nc2ccccc2)c1 | / | . | . | . | . | .
CCC(C)NS(=O)(=O)c1ccc(S(=O)(=O)N(CCc2ccc(OC)c(OC)c2)Cc2cccs2)cc1 (configuration not stated) | . | . | . | . | . | 55.1
COc1cccc(-c2nc(=S)c3c(o2)CCCC3)c1 | . | 68.2 | . | . | . | .
O=C(CN(c1ccc2c(c1)OCCO2)S(=O)(=O)c1ccccc1)NCc1ccco1 | / | . | . | . | . | 92
C/C(=N\Nc1nc2ccccc2s1)c1cccs1 | . | . | . | . | . | .
CC(C)c1nnc(N2C(=O)C(O)=C(C(=O)c3cccs3)C2c2ccccc2)s1 (configuration not stated) | . | . | . | . | . | .
Cc1cc(C)c2sc(C)[n+](CCCS(=O)(=O)[O-])c2c1 | . | . | / | . | / | .
CC1CCN(c2[nH]c(=S)c(C#N)c3c2CCCC3)CC1 | / | . | . | . | . | 100.1
CCCC(C)NC(=O)COC(=O)c1cc(Br)c(Br)s1 (configuration not stated) | . | . | . | . | . | .
CC1=C(C(=O)OCc2ccccc2)C(c2ccc(C#N)cc2)NC(=O)N1CCCC(=O)O (configuration not stated) | . | . | . | . | . | .
CC(=O)OCC(OC(C)=O)C(OC(C)=O)C(OC(C)=O)C(=O)Nc1cccc(C)c1 (configuration not stated) | / | / | / | . | / | /
CCOC(=O)/C(=C\c1ccc([N+](=O)[O-])o1)NC(=O)c1ccccc1 | . | . | . | / | . | 99
